Test results from ChEMBL document CHEMBL2163205 (J Med Chem, 2012).
≈ marks a conversion by molar mass, not a printed value.

Key:
Cathepsin K = biological target: T1, Cathepsin K (Homo sapiens, UniProt P43235); experiment: Inhibition of human recombinant CatK assessed as suppression of enzyme-mediated Z-Phe-Arg-AMC cleavage incubated for 1 hrs by QFRET assay
T1 sequence (P43235 whole entry): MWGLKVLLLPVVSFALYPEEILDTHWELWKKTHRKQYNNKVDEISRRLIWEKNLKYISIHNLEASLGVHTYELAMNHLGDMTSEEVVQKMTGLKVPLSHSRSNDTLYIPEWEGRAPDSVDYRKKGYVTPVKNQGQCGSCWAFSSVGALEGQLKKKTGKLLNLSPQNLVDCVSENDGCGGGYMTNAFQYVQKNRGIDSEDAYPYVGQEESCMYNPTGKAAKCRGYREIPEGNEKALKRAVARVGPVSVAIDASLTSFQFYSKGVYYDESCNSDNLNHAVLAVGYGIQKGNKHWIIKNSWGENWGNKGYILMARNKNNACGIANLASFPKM

Cathepsin B = Cathepsin B (Homo sapiens, UniProt P07858); experiment: Inhibition of human recombinant CatB assessed as suppression of enzyme-mediated Z-Arg-Arg-AMC cleavage by QFRET assay
Summary of the method: (§1)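 Recombinant human Cat B at 0.5 nM final was preincubated with compound for 30 min at room temperature. Z-Arg-Arg-AMC (100 μM final) was added in potassium phosphate buffer, pH 6.4, incubated 1 h, then stopped with acetic acid. Fluorescence read at ex 360/em 425 nm with background correction; IC50 by nonlinear regression.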

Procathepsin L = Procathepsin L (Homo sapiens, UniProt P07711); experiment: Inhibition of human recombinant CatL assessed as suppression of enzyme-mediated Z-Phe-Arg-AMC cleavage by QFRET assay
Summary of the method: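 Recombinant human Cat L at 0.1 nM final was preincubated with compound for 30 min, then Z-Phe-Arg-AMC (10 μM final) was added. QFRET cleavage was run 1 h at room temperature and stopped with acetic acid. Fluorescence read at ex 360/em 425 nm; IC50 by variable-slope nonlinear regression.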

[1] = Intrinsic clearance in human liver microsomes assessed as metabolic turnover
[2] = Intrinsic clearance in rat liver microsomes assessed as metabolic turnover
[3] = Lipophilicity, log D of the compound at pH 7.4; conditions: buffer
[4] = Aqueous solubility of the compound at pH 7.4; conditions: buffer
Cathepsin S = Cathepsin S (Homo sapiens, UniProt P25774); experiment: Inhibition of human recombinant CatS assessed as suppression of enzyme-mediated Z-Val-Val-Arg-AMC cleavage by QFRET assay
Summary of the method: as §1, with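 “S” for “B”, “Z-Val-Val-Arg-AMC” for “Z-Arg-Arg-AMC”, “AMC fluorescence” for “Fluorescence”, “nm;” for “nm with background correction;”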

Cathepsin S, sequence (P25774 whole entry): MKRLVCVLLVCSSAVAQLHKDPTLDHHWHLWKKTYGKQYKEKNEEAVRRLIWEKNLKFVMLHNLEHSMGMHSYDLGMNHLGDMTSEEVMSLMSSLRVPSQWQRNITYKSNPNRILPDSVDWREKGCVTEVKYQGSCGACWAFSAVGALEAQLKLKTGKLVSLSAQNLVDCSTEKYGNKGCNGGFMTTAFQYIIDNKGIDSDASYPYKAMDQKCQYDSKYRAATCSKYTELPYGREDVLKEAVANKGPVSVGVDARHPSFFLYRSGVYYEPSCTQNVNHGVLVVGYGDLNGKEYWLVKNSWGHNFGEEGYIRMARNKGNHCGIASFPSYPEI
Procathepsin L, sequence (P07711 whole entry): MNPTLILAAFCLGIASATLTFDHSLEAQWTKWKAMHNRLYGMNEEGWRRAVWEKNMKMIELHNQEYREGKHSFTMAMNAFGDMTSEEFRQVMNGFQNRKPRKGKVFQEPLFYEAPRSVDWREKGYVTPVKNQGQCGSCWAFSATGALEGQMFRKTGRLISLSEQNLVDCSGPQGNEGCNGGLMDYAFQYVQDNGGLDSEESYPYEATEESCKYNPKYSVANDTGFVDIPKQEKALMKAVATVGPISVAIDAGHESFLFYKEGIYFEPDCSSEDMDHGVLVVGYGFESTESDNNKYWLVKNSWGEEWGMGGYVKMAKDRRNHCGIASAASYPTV

N#CCNC(=O)[C@@H]1CCCC[C@H]1C(=O)N1CCc2[nH]c3ccc(F)cc3c2C1
IC50 (Cathepsin K): < 1 nM
IC50 (Cathepsin B): 1420 nM
IC50 (Procathepsin L; read-out: IC50): > 40 µM
microsomal CLint [1]: 18 µL/min/mg
microsomal CLint [2]: > 250 µL/min/mg

N#CC1(NC(=O)[C@@H]2CCCC[C@H]2C(=O)N2CCc3[nH]c4c(Cl)cccc4c3C2)CC1
IC50 (Cathepsin K): 2 nM
IC50 (Cathepsin B): > 2900 nM
IC50 (Procathepsin L): Not Active
microsomal CLint [1]: 46 µL/min/mg
microsomal CLint [2]: 226 µL/min/mg

N#CC1(NC(=O)[C@@H]2CCCC[C@H]2C(=O)N2CCc3[nH]c4c(Br)cccc4c3C2)CC1
IC50 (Cathepsin K): 4 nM
IC50 (Cathepsin B): > 2900 nM
IC50 (Procathepsin L): Not Active
microsomal CLint [1]: 43 µL/min/mg
microsomal CLint [2]: 164 µL/min/mg

CS(=O)(=O)c1ccc2c3c([nH]c2c1)CCN(C(=O)[C@@H]1CCCC[C@H]1C(=O)NC1(C#N)CC1)C3
IC50 (Cathepsin K): 34 nM
logD [3]: 1.5
solubility [4]: 902 µM (≈ 423 µg/mL)
IC50 (Cathepsin B): > 2900 nM
IC50 (Cathepsin S): > 4 µM
IC50 (Procathepsin L): Not Active
microsomal CLint [1]: < 2 µL/min/mg
microsomal CLint [2]: 7.2 µL/min/mg

CC(C)(C)[C@@H](C#N)NC(=O)[C@@H]1CCCC[C@H]1C(=O)N1CCc2[nH]c3ccc(F)cc3c2C1
IC50 (Cathepsin K): 785 nM
logD [3]: > 4.1
solubility [4]: 74 µM (≈ 32.5 µg/mL)
IC50 (Cathepsin B): 31200 nM
IC50 (Cathepsin S): > 100 µM
IC50 (Procathepsin L; read-out: IC50): > 100 µM
microsomal CLint [1]: 99 µL/min/mg
microsomal CLint [2]: 195 µL/min/mg

N#CC1(NC(=O)[C@@H]2CCCC[C@H]2C(=O)N2CCc3[nH]c4cccc(F)c4c3C2)CC1
IC50 (Cathepsin K): 10 nM
logD [3]: 3.2
solubility [4]: 128 µM (≈ 52.3 µg/mL)
IC50 (Cathepsin B): > 2900 nM
IC50 (Cathepsin S): > 4 µM
IC50 (Procathepsin L): Not Active
microsomal CLint [1]: 57 µL/min/mg
microsomal CLint [2]: 322 µL/min/mg

N#CCNC(=O)[C@@H]1CCCC[C@H]1C(=O)N1CCc2ccccc2C1
IC50 (Cathepsin K): 2 nM
IC50 (Cathepsin B): 712 nM
IC50 (Procathepsin L; read-out: IC50): 3.11 µM
microsomal CLint [1]: 23 µL/min/mg
microsomal CLint [2]: 145 µL/min/mg

N#CC1(NC(=O)[C@@H]2CCCC[C@H]2C(=O)N2CCc3[nH]c4c(F)cccc4c3C2)CC1
IC50 (Cathepsin K): < 1 nM
logD [3]: 3
solubility [4]: 470 µM (≈ 192 µg/mL)
IC50 (Cathepsin B): > 2900 nM
IC50 (Cathepsin S): > 4 µM
IC50 (Procathepsin L): Not Active
microsomal CLint [1]: 55 µL/min/mg
microsomal CLint [2]: 311 µL/min/mg

N#CC1(NC(=O)[C@@H]2CCCC[C@H]2C(=O)N2CCc3[nH]c4cc(F)ccc4c3C2)CC1
IC50 (Cathepsin K): 4 nM
logD [3]: 3
solubility [4]: 540 µM (≈ 221 µg/mL)
IC50 (Cathepsin B): > 2900 nM
IC50 (Cathepsin S): > 4 µM
IC50 (Procathepsin L): Not Active
microsomal CLint [1]: 36 µL/min/mg
microsomal CLint [2]: 89 µL/min/mg

Cn1c2c(c3c(F)c(F)ccc31)CN(C(=O)[C@@H]1CCCC[C@H]1C(=O)NC1(C#N)CC1)CC2
IC50 (Cathepsin K): 3 nM
logD [3]: 2.8
solubility [4]: 300 µM (≈ 132 µg/mL)
IC50 (Cathepsin B): > 2900 nM
IC50 (Cathepsin S): > 4 µM
IC50 (Procathepsin L): Not Active
microsomal CLint [1]: 170 µL/min/mg
microsomal CLint [2]: > 350 µL/min/mg

CC(C)(F)C[C@H](N[C@@H](c1ccc(-c2ccc(S(C)(=O)=O)cc2)cc1)C(F)(F)F)C(=O)NC1(C#N)CC1 [ODANACATIB]
IC50 (Cathepsin K): < 1 nM
IC50 (Cathepsin S): 0.183 µM

Cc1cccc2c3c([nH]c12)CCN(C(=O)[C@@H]1CCCC[C@H]1C(=O)NC1(C#N)CC1)C3
IC50 (Cathepsin K): 3 nM
logD [3]: 3
solubility [4]: 510 µM (≈ 206 µg/mL)
IC50 (Cathepsin B): > 2900 nM
IC50 (Cathepsin S): > 4 µM
IC50 (Procathepsin L): Not Active
microsomal CLint [1]: 25 µL/min/mg
microsomal CLint [2]: 179 µL/min/mg

N#CC1(NC(=O)[C@@H]2CCCC[C@H]2C(=O)N2CCc3[nH]c4ccc(Cl)cc4c3C2)CC1
logD [3]: 3.7
solubility [4]: 130 µM (≈ 55.2 µg/mL)
IC50 (Cathepsin B): > 2900 nM
IC50 (Cathepsin S): > 4 µM
IC50 (Procathepsin L): Not Active
microsomal CLint [1]: 87 µL/min/mg
microsomal CLint [2]: > 350 µL/min/mg

CSc1cccc2c3c([nH]c12)CCN(C(=O)[C@@H]1CCCC[C@H]1C(=O)NC1(C#N)CC1)C3
IC50 (Cathepsin K): 4 nM
IC50 (Cathepsin B): > 2900 nM
IC50 (Cathepsin S): > 4 µM
IC50 (Procathepsin L): Not Active
microsomal CLint [1]: 79 µL/min/mg
microsomal CLint [2]: 303 µL/min/mg

N#CC1(NC(=O)[C@@H]2CCCC[C@H]2C(=O)N2CCc3[nH]c4ccc(C(F)(F)F)cc4c3C2)CC1
logD [3]: 4.2
solubility [4]: 74 µM (≈ 33.9 µg/mL)
IC50 (Cathepsin B): > 2900 nM
IC50 (Cathepsin S): > 4 µM
IC50 (Procathepsin L): Not Active
microsomal CLint [1]: 33 µL/min/mg
microsomal CLint [2]: 82 µL/min/mg

COc1ccccc1C(C#N)NC(=O)[C@@H]1CCCC[C@H]1C(=O)N1CCN(Cc2ccc(F)cc2)CC1 (stereo partly drawn)
IC50 (Cathepsin K): 1 nM
IC50 (Cathepsin S): 0.076 µM

CCOc1cccc2c3c([nH]c12)CCN(C(=O)[C@@H]1CCCC[C@H]1C(=O)NC1(C#N)CC1)C3
IC50 (Cathepsin K): < 1 nM
logD [3]: 3.1
solubility [4]: 300 µM (≈ 130 µg/mL)
IC50 (Cathepsin B): > 2900 nM
IC50 (Cathepsin S): > 4 µM
IC50 (Procathepsin L): Not Active
microsomal CLint [1]: 13 µL/min/mg
microsomal CLint [2]: 62 µL/min/mg

N#CC1(NC(=O)[C@@H]2CCCC[C@H]2C(=O)N2CCc3[nH]c4c(OC(F)(F)F)cccc4c3C2)CC1
IC50 (Cathepsin K): 2 nM
logD [3]: 4
solubility [4]: 120 µM (≈ 56.9 µg/mL)
IC50 (Cathepsin B): > 2900 nM
IC50 (Cathepsin S): > 4 µM
IC50 (Procathepsin L): Not Active
microsomal CLint [1]: 19 µL/min/mg
microsomal CLint [2]: 53 µL/min/mg

C[C@@H](C#N)NC(=O)[C@@H]1CCCC[C@H]1C(=O)N1CCc2[nH]c3ccc(F)cc3c2C1
IC50 (Cathepsin K): 17.3 nM
logD [3]: 3.5
IC50 (Cathepsin B): 73500 nM
IC50 (Cathepsin S): > 70 µM
IC50 (Procathepsin L; read-out: IC50): > 40 µM

N#CC1(NC(=O)[C@@H]2CCCC[C@H]2C(=O)N2CCc3[nH]c4c(C(F)(F)F)cccc4c3C2)CC1
IC50 (Cathepsin K): 5 nM
logD [3]: 3.8
solubility [4]: 150 µM (≈ 68.8 µg/mL)
IC50 (Cathepsin B): > 2900 nM
IC50 (Cathepsin S): > 4 µM
IC50 (Procathepsin L): Not Active
microsomal CLint [1]: 26 µL/min/mg
microsomal CLint [2]: 116 µL/min/mg

CC(C)c1ccc2[nH]c3c(c2c1)CN(C(=O)[C@@H]1CCCC[C@H]1C(=O)NC1(C#N)CC1)CC3
IC50 (Cathepsin K): 50 nM
logD [3]: 4.1
solubility [4]: 84 µM (≈ 36.3 µg/mL)
IC50 (Cathepsin B): > 2900 nM
IC50 (Cathepsin S): > 4 µM
IC50 (Procathepsin L): Not Active

N#CC(NC(=O)[C@@H]1CCCC[C@H]1C(=O)N1CCN(c2ccc(F)cc2)CC1)c1ccccc1 (stereo partly drawn)
IC50 (Cathepsin K): 3 nM
IC50 (Cathepsin S): 0.258 µM

CS(=O)(=O)c1cccc2c3c([nH]c12)CCN(C(=O)[C@@H]1CCCC[C@H]1C(=O)NC1(C#N)CC1)C3
IC50 (Cathepsin K): 17 nM
logD [3]: 1.7
solubility [4]: 1600 µM (≈ 750 µg/mL)
IC50 (Cathepsin B): > 2900 nM
IC50 (Cathepsin S): > 4 µM
IC50 (Procathepsin L): Not Active
microsomal CLint [1]: 4 µL/min/mg
microsomal CLint [2]: 23 µL/min/mg

C[C@H](C#N)NC(=O)[C@@H]1CCCC[C@H]1C(=O)N1CCc2[nH]c3ccc(F)cc3c2C1
IC50 (Cathepsin K): 16.2 nM
logD [3]: 3.1
solubility [4]: 460 µM (≈ 182 µg/mL)
IC50 (Cathepsin B): 44900 nM
IC50 (Cathepsin S): > 100 µM
IC50 (Procathepsin L; read-out: IC50): > 100 µM
microsomal CLint [1]: 12 µL/min/mg
microsomal CLint [2]: > 250 µL/min/mg

N#CCNC(=O)[C@@H]1CCCC[C@H]1C(=O)N1CCN(c2ccccc2)CC1
IC50 (Cathepsin K): 7 nM
logD [3]: 1.8
solubility [4]: 640 µM (≈ 227 µg/mL)
IC50 (Cathepsin B): 455 nM
IC50 (Cathepsin S): 1.03 µM
IC50 (Procathepsin L; read-out: IC50): > 100 µM
microsomal CLint [1]: 7.7 µL/min/mg
microsomal CLint [2]: 115 µL/min/mg

N#CCNC(=O)[C@@H]1CCCC[C@H]1C(=O)N1CCCCC1
IC50 (Cathepsin K): 73 nM
logD [3]: 0.9
solubility [4]: > 4900 µM
IC50 (Cathepsin B): 8750 nM
IC50 (Cathepsin S): 2.11 µM
IC50 (Procathepsin L; read-out: IC50): > 100 µM
microsomal CLint [1]: < 2 µL/min/mg
microsomal CLint [2]: 12 µL/min/mg

N#CCNC(=O)[C@@H]1CCCC[C@H]1C(=O)N1CC=CCC1
IC50 (Cathepsin K): 18 nM
IC50 (Procathepsin L; read-out: IC50): > 100 µM
microsomal CLint [1]: 4.5 µL/min/mg
microsomal CLint [2]: 41 µL/min/mg
